In ChEMBL document CHEMBL1152990, “The mechanism of action of beta-D-2'-deoxy-2'-fluoro-2'-C-methylcytidine involves a second metabolic pathway leading to beta-D-2'-deoxy-2'-fluoro-2'-C-methyluridine 5'-triphosphate, a potent inhibitor of the hepatitis C virus RNA-dependent RNA polymerase” (Antimicrob Agents Chemother, 2008):
pKi: −log10 of the molar value.

Assays:
Hepatitis C virus [1] = assay: Antiviral activity against wild type HCV infected in human HuH7 cells assessed as inhibition of viral RNA replication after 4 days by replicon assay in absence of DCTD inhibitor zedularine; type: functional, Hepacivirus hominis; details: Huh-7, 96 h
Method in brief: (§1)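 Clone A Huh-7 replicon cells at 1,500 cells/well, without G418. Threefold serial compound dilutions were given with or without 100 μM zebularine, for 4 days at 37°C in 5% CO2. Replicon RNA was quantified by single-step multiplex RT-PCR, and activity was taken as ΔCT relative to the no-drug control.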

Hepatitis C virus [2] = assay: Antiviral activity against HCV harboring NS5B polymerase S282T mutation infected in human HuH7 cells assessed as inhibition of viral RNA replication after 4 days by replicon assay in absence of DCTD inhibitor zedularine; type: functional, Hepacivirus hominis; details: Huh-7, 96 h
Method in brief: (§2)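 Huh-7 clone A subgenomic replicon cells carrying NS5B S282T (selected by serial passage with 2′-C-methyladenosine) were seeded at 1,500 cells/well without G418. Threefold compound dilutions were added alone or with 100 μM zebularine, followed by 4 days at 37°C, 5% CO2. Replicon RNA was quantified by single-step multiplex RT-PCR, and activity was taken as ΔCT versus the no-drug control to give EC90.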

Hepatitis C virus [3] = assay: Antiviral activity against wild type HCV infected in human HuH7 cells assessed as inhibition of viral RNA replication after 4 days by replicon assay in presence of 100 uM DCTD inhibitor zedularine; type: functional, Hepacivirus hominis; details: Huh-7, 96 h; method in brief: as §1
Hepatitis C virus [4] = assay: Antiviral activity against HCV harboring NS5B polymerase S282T mutation infected in human HuH7 cells assessed as inhibition of viral RNA replication after 4 days by replicon assay in presence of 100 uM DCTD inhibitor zedularine; type: functional, Hepacivirus hominis; details: Huh-7, 96 h; method in brief: as §2
Hepatitis C virus [5] = assay: Ratio of EC90 for wild type HCV in viral replicon RNA-containing human HuH7 cells in absence of zedularine to EC90 wild type HCV in viral replicon RNA-containing human HuH7 cells in presence of zedularine; type: functional, Hepacivirus hominis, Huh-7; method in brief: as §1
Hepatocyte [6] = assay: Metabolic stability in human hepatocytes assessed as PSI-6130 triphosphate half life at 2 uM
Hepatocyte [7] = assay: Metabolic stability in human hepatocytes assessed as RO2433 triphosphate half life at 2 uM; type: ADME, cell-based, Liver
[8] = Activity of wild type HCV NS5B polymerase; set-up: species or system Hepacivirus hominis
Method in brief: (§3)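 De novo RNA synthesis by NS5B lacking 21 C-terminal residues, in 50 mM HEPES pH 7.5 with 5 mM MgCl2 and 2 mM DTT at 27°C. Template was unprimed minus-IRES RNA, 2.8 μg each of enzyme and template. CTP 10 μM, ATP and GTP 100 μM; 32P-UTP and inhibitor were varied. Aliquots were quenched with EDTA/NaCl/citrate.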

[9] = Inhibition of wild type HCV NS5B polymerase assessed as incorporation of [alpha32P]UTP into newly synthesized RNA by liquid scintillation counting; set-up: species or system Hepacivirus hominis; method in brief: as §3
[10] = target: RNA-directed RNA polymerase (Hepacivirus hominis, UniProt O39930, S282T); assay: Inhibition of HCV NS5B polymerase S282T mutant assessed as incorporation of [alpha32P]UTP into newly synthesized RNA by liquid scintillation counting
Method in brief: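 S282T NS5B (C-terminal Δ21, E. coli-expressed) de novo RNA synthesis on an unprimed minus-IRES template at 27°C in 50 mM HEPES pH 7.5 with 5 mM MgCl2 and 2 mM DTT. CTP, ATP and GTP were fixed at 10, 100 and 100 μM, and 32P-UTP and inhibitor were varied. Timed aliquots were quenched with EDTA/NaCl/citrate stop solution. Steady-state competitive inhibition gave the Ki.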

Hepatocyte [11] = assay: Metabolic stability in human hepatocytes assessed as RO2433 triphosphate half life at 2 uM
[12] = Drug metabolism in HCV subgenomic replicon RNA-containing human HuH7 cells assessed as PSI-6130 nucleotide monophosphate level per 10 '6 cells at 5 uM after 48 hrs by HPLC analysis in absence of DCTD inhibitor zedularine; type: ADME, cell-based; details: huh-7, 48 h
Method in brief: (§4)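 Clone A Huh-7 replicon cells were grown overnight in DMEM with 10% FBS. They were then exposed to 5 μM [3H]PSI-6130 with 0, 50 or 100 μM zebularine for 48 h at 37°C. Cells were washed, trypsinized, counted and extracted in cold 60% methanol. Nucleotides were separated by SAX HPLC (0–100% buffer B over 90 min) with radiometric flow detection.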

[13] = Drug metabolism in HCV subgenomic replicon RNA-containing human HuH7 cells assessed as PSI-6130 nucleotide monophosphate level per 10 '6 cells at 5 uM after 48 hrs by HPLC analysis in presence of 50 uM DCTD inhibitor zedularine; type: ADME, cell-based; details: huh-7, 48 h; method in brief: as §4
[14] = Drug metabolism in HCV subgenomic replicon RNA-containing human HuH7 cells assessed as PSI-6130 nucleotide monophosphate level per 10 '6 cells at 5 uM after 48 hrs by HPLC analysis in presence of 100 uM DCTD inhibitor zedularine; type: ADME, cell-based; details: huh-7, 48 h; method in brief: as §4
[15] = Drug metabolism in HCV subgenomic replicon RNA-containing human HuH7 cells assessed as PSI-6130 nucleotide diphosphate level per 10 '6 cells at 5 uM after 48 hrs by HPLC analysis in absence of DCTD inhibitor zedularine; type: ADME, cell-based; details: huh-7, 48 h; method in brief: as §4
[16] = Drug metabolism in HCV subgenomic replicon RNA-containing human HuH7 cells assessed as PSI-6130 nucleotide diphosphate level per 10 '6 cells at 5 uM after 48 hrs by HPLC analysis in presence of 50 uM DCTD inhibitor zedularine; type: ADME, cell-based; details: huh-7, 48 h; method in brief: as §4
[17] = Drug metabolism in HCV subgenomic replicon RNA-containing human HuH7 cells assessed as PSI-6130 nucleotide diphosphate level per 10 '6 cells at 5 uM after 48 hrs by HPLC analysis in presence of 100 uM DCTD inhibitor zedularine; type: ADME, cell-based; details: huh-7, 48 h; method in brief: as §4
[18] = Drug metabolism in HCV subgenomic replicon RNA-containing human HuH7 cells assessed as PSI-6130 nucleotide triphosphate level per 10 '6 cells at 5 uM after 48 hrs by HPLC analysis in absence of DCTD inhibitor zedularine; type: ADME, cell-based; details: huh-7, 48 h; method in brief: as §4
[19] = Drug metabolism in HCV subgenomic replicon RNA-containing human HuH7 cells assessed as PSI-6130 nucleotide triphosphate level per 10 '6 cells at 5 uM after 48 hrs by HPLC analysis in presence of 50 uM DCTD inhibitor zedularine; type: ADME, cell-based; details: huh-7, 48 h; method in brief: as §4
[20] = Drug metabolism in HCV subgenomic replicon RNA-containing human HuH7 cells assessed as PSI-6130 nucleotide triphosphate level per 10 '6 cells at 5 uM after 48 hrs by HPLC analysis in presence of 100 uM DCTD inhibitor zedularine; type: ADME, cell-based; details: huh-7, 48 h; method in brief: as §4
[21] = Drug metabolism in HCV subgenomic replicon RNA-containing human HuH7 cells assessed as RO2433 nucleotide monophosphate level per 10 '6 cells at 5 uM after 48 hrs by HPLC analysis in absence of DCTD inhibitor zedularine; type: ADME, cell-based; details: huh-7, 48 h; method in brief: as §4
[22] = Drug metabolism in HCV subgenomic replicon RNA-containing human HuH7 cells assessed as RO2433 nucleotide monophosphate level per 10 '6 cells at 5 uM after 48 hrs by HPLC analysis in presence of 50 uM DCTD inhibitor zedularine; type: ADME, cell-based; details: huh-7, 48 h; method in brief: as §4
[23] = Drug metabolism in HCV subgenomic replicon RNA-containing human HuH7 cells assessed as RO2433 nucleotide monophosphate level per 10 '6 cells at 5 uM after 48 hrs by HPLC analysis in presence of 100 uM DCTD inhibitor zedularine; type: ADME, cell-based; details: huh-7, 48 h; method in brief: as §4
[24] = Drug metabolism in HCV subgenomic replicon RNA-containing human HuH7 cells assessed as RO2433 nucleotide diphosphate level per 10 '6 cells at 5 uM after 48 hrs by HPLC analysis in absence of DCTD inhibitor zedularine; type: ADME, cell-based; details: huh-7, 48 h; method in brief: as §4
[25] = Drug metabolism in HCV subgenomic replicon RNA-containing human HuH7 cells assessed as RO2433 nucleotide diphosphate level per 10 '6 cells at 5 uM after 48 hrs by HPLC analysis in presence of 50 uM DCTD inhibitor zedularine; type: ADME, cell-based; details: huh-7, 48 h; method in brief: as §4
[26] = Drug metabolism in HCV subgenomic replicon RNA-containing human HuH7 cells assessed as RO2433 nucleotide diphosphate level at 5 uM after 48 hrs by HPLC analysis in presence of 100 uM DCTD inhibitor zedularine; type: ADME, cell-based; details: huh-7, 48 h; method in brief: as §4
[27] = Drug metabolism in HCV subgenomic replicon RNA-containing human HuH7 cells assessed as RO2433 nucleotide triphosphate level per 10 '6 cells at 5 uM after 48 hrs by HPLC analysis in absence of DCTD inhibitor zedularine; type: ADME, cell-based; details: huh-7, 48 h; method in brief: as §4
[28] = Drug metabolism in HCV subgenomic replicon RNA-containing human HuH7 cells assessed as RO2433 nucleotide triphosphate level per 10 '6 cells at 5 uM after 48 hrs by HPLC analysis in presence of 50 uM DCTD inhibitor zedularine; type: ADME, cell-based; details: huh-7, 48 h; method in brief: as §4
[29] = Drug metabolism in HCV subgenomic replicon RNA-containing human HuH7 cells assessed as RO2433 nucleotide triphosphate level per 10 '6 cells at 5 uM after 48 hrs by HPLC analysis in presence of 100 uM DCTD inhibitor zedularine; type: ADME, cell-based; details: huh-7, 48 h; method in brief: as §4
Hepatitis C virus [30] = assay: Antiviral activity against wild type HCV infected in human HuH7 cells assessed as inhibition of viral RNA replication after 4 days by replicon assay; type: functional, Hepacivirus hominis; details: Huh-7, 96 h
Method in brief: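 Wild-type HCV subgenomic replicon Huh-7 cells (clone A) were plated at 1,500 cells/well in G418-free medium with threefold serial compound dilutions and incubated for 4 days at 37°C, 5% CO2. Replicon RNA was extracted and measured by single-step multiplex RT-PCR. Activity was calculated as the CT shift from the no-drug control, with EC90 derived.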

[31] = Cytotoxicity against HCV subgenomic replicon RNA-containing human HuH7 cells at > 400 uM; type: cell-based; details: huh-7

Chain of RNA-directed RNA polymerase (O39930 entry or part of it S282T): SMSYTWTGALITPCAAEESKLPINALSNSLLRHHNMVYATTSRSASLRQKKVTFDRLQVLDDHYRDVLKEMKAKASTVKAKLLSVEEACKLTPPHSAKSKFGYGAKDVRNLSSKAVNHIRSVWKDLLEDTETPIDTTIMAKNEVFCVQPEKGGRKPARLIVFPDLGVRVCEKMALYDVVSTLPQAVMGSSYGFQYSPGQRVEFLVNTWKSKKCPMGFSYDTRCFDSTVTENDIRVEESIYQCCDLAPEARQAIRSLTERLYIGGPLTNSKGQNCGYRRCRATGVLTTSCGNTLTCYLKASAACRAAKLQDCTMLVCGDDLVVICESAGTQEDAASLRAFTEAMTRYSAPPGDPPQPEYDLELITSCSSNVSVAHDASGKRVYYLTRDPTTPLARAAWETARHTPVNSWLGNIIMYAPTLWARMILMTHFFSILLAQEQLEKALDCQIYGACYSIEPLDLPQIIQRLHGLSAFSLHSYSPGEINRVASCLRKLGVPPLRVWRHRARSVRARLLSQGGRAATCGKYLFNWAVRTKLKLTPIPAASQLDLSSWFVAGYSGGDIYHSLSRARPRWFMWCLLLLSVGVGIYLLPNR

In the case of `C[C@@]1(F)[C@H](O)[C@@H](CO)O[C@H]1n1ccc(N)nc1=O`, the EC90 (Hepatitis C virus [1]) was 4.9 µM, the EC90 (Hepatitis C virus [2]) was 23.8 µM and the EC90 (Hepatitis C virus [3]) was 2.1 µM. It also gave an EC90 (Hepatitis C virus [4]) of 8.9 µM, a Ratio (Hepatitis C virus [5]) of 2.3 and a t1/2 (Hepatocyte [6]) of 4.7 h.

With `C[C@@]1(F)[C@H](O)[C@@H](CO)O[C@H]1n1ccc(=O)[nH]c1=O` the EC90 (Hepatitis C virus [1]) was over 100 µM and the Activity (Hepatocyte [7]) was “Not Active”.

Molecule `COC(=O)[C@H](C)NP(=O)(OC[C@H]1O[C@@H](n2ccc(=O)[nH]c2=O)[C@](C)(F)[C@@H]1O)Oc1ccccc1` (stereo partly specified) has an EC90 (Hepatitis C virus [1]) of 1.6 µM and an EC90 (Hepatitis C virus [2]) of 34.7 µM.

Work on `C[C@@]1(F)[C@H](O)[C@@H](COP(=O)(O)OP(=O)(O)OP(=O)(O)O)O[C@H]1n1ccc(=O)[nH]c1=O` [GS-461203] yielded a Km [8] of 0.068 µM, a pKi [9] of 6.38 and a pKi [10] of 4.66. For the same molecule, the t1/2 (Hepatocyte [11]) was 38 h.

Work on `C[C@@]1(F)[C@H](O)[C@@H](COP(=O)(O)OP(=O)(O)OP(=O)(O)O)O[C@H]1n1ccc(N)nc1=O` [PSI-6130-TP] yielded a pKi [9] of 7.23 and a pKi [10] of 6.51.

For `O=c1ncccn1[C@@H]1O[C@H](CO)[C@@H](O)[C@H]1O` [ZEBULARINE], the Activity [12] was 0.65 pmol, the Activity [13] was 1.04 pmol and the Activity [14] was 1.26 pmol. For the same molecule, the Activity [15] was 3.3 pmol, the Activity [16] was 5.48 pmol and the Activity [17] was 6.61 pmol. The Activity [18] was 11.53 pmol, the Activity [19] was 28.62 pmol and the Activity [20] was 31.74 pmol. For the same molecule, the Activity [21] was 0.79 pmol, the Activity [22] was 0.27 pmol and the Activity [23] was 0.22 pmol. The Activity [24] was 4.79 pmol, the Activity [25] was 1.33 pmol and the Activity [26] was 0.88 pmol. The Activity [27] was 11.51 pmol, the Activity [28] was 5.62 pmol and the Activity [29] was 3.53 pmol. The EC90 (Hepatitis C virus [30]) was over 400 µM and the Activity [31] was 50%.
